Experiment [1] deals with Staphylococcus aureus. Put plainly: Antibacterial activity against Staphylococcus aureus ATCC 25923 measured after 24 hrs by two-fold serial dilution method. In kind it is functional. Conditions: ATCC 25923, 24 h. In outline: (§1)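 MIC by two-fold serial broth microdilution in 96-well plates, following NCCLS recommendations. Chloromycin, norfloxacin and fluconazole serve as reference drugs. The MIC is read as the lowest concentration that inhibits growth, in µg/mL.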

Experiment [2] concerns Staphylococcus aureus. Put plainly: Antibacterial activity against methicillin-resistant Staphylococcus aureus N315 measured after 24 hrs by two-fold serial dilution method. The class given is functional. Particulars: N315, 24 h. A digest of the protocol: (§2)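 Two-fold serial dilution in 96-well microtest plates following NCCLS guidance (micro broth dilution). Chloromycin and norfloxacin serve as positive controls. MIC is reported in µg/mL.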

The next experiment has as its system Bacillus subtilis. Put plainly: Antibacterial activity against Bacillus subtilis measured after 24 hrs by two-fold serial dilution method. In kind it is functional. In outline: as §1
The subject of a further experiment is Micrococcus luteus. Put plainly: Antibacterial activity against Micrococcus luteus ATCC 4698 measured after 24 hrs by two-fold serial dilution method. In kind it is functional. Conditions: NCTC 2665, 24 h. A digest of the protocol: as §1
In another experiment the test system is Proteus vulgaris. Put plainly: Antibacterial activity against Bacillus proteus ATCC 13315 measured after 24 hrs by two-fold serial dilution method. The class given is functional. Conditions: ATCC 13315, 24 h. In outline: as §1
Another experiment concerns Escherichia coli. Put plainly: Antibacterial activity against Escherichia coli JM109 measured after 24 hrs by two-fold serial dilution method. The class given is functional. Conditions: JM109, 24 h. A digest of the protocol: as §1
Another experiment deals with Pseudomonas aeruginosa. Put plainly: Antibacterial activity against Pseudomonas aeruginosa measured after 24 hrs by two-fold serial dilution method. In kind it is functional. In outline: as §1
A further experiment deals with Salmonella typhi. The experiment in a line: Antibacterial activity against Salmonella typhi measured after 24 hrs by two-fold serial dilution method. The class given is functional, Salmonella enterica subsp. enterica serovar Typhi. Particulars: Salmonella enterica. In outline:
as §2

The test system of a further experiment is Candida albicans. The experiment in a line: Antifungal activity against Candida albicans ATCC 76615 measured after 24 hrs by two-fold serial dilution method. In kind it is functional. Particulars: ATCC 76615, 24 h. A digest of the protocol:
as §1

Experiment [3] is described as follows: Antifungal activity against Candida utilis measured after 24 hrs by two-fold serial dilution method. Particulars: Cyberlindnera jadinii. In kind it is functional. A digest of the protocol:
as §1

Experiment [4] can be described thus: Antifungal activity against Saccharomyces cerevisiae measured after 24 hrs by two-fold serial dilution method. The class given is functional. In outline: as §1
In another experiment the test system is Aspergillus flavus. The experiment in a line: Antifungal activity against Aspergillus flavus measured after 24 hrs by two-fold serial dilution method. In kind it is functional. In outline:
as §1

Molecules are shown by their SMILES. Values after ≈ are worked out from the molar mass of the structure shown.

As to `CCCCCCCCn1c(COc2c(OC)ccc3cc4[n+](cc23)CCc2cc3c(cc2-4)OCO3)nc2ccccc21.[Cl-]`, the MIC against Staphylococcus aureus [1] is 8 µg/mL; against Staphylococcus aureus [2], 64 µg/mL; against Bacillus subtilis, 8 µg/mL; in the experiment with Micrococcus luteus, 64 µg/mL; against Proteus vulgaris, 512 µg/mL; against Escherichia coli, 512 µg/mL. Besides, the MIC against Pseudomonas aeruginosa is 8 µg/mL; against Salmonella typhi it was 32 µg/mL. Moreover, the MIC80 against Candida albicans worked out at 16 µg/mL; in experiment [3], 32 µg/mL; in experiment [4] it was 512 µg/mL; in the experiment on Aspergillus flavus, 256 µg/mL.
In the case of `OC(Cn1cncn1)(Cn1cncn1)c1ccc(F)cc1F` [FLUCONAZOLE], the MIC80 against Candida albicans turned out to be 1 µg/mL (≈ 3.27 µM); in experiment [3], 8 µg/mL (≈ 26.1 µM); in experiment [4], 16 µg/mL (≈ 52.2 µM); with Aspergillus flavus, 256 µg/mL (≈ 836 µM).
Consider `COc1ccc2cc3[n+](cc2c1OCc1nc2ccccc2n1Cc1cccc(Cl)c1)CCc1cc2c(cc1-3)OCO2.[Cl-]`, for which the MIC against Staphylococcus aureus [1] turned out to be 512 µg/mL; in the experiment with Staphylococcus aureus [2], 512 µg/mL; against Bacillus subtilis, 512 µg/mL; against Micrococcus luteus, 16 µg/mL; with Proteus vulgaris, 128 µg/mL; in the experiment on Escherichia coli it was 512 µg/mL. Besides, the MIC against Pseudomonas aeruginosa and in the experiment with Salmonella typhi was 256 µg/mL each time. The MIC80 in the experiment with Candida albicans was determined as 512 µg/mL; in experiment [3], 16 µg/mL; in experiment [4], 512 µg/mL; against Aspergillus flavus it was 32 µg/mL.
As for `COc1ccc2cc3[n+](cc2c1OCc1nc2ccccc2n1Cc1ccc(Cl)cc1Cl)CCc1cc2c(cc1-3)OCO2.[Cl-]`, the minimal inhibitory concentration (MIC) was determined as 64 µg/mL against Staphylococcus aureus [1]; 4 µg/mL in the experiment with Staphylococcus aureus [2]; 512 µg/mL with Bacillus subtilis; 16 µg/mL with Micrococcus luteus; 8 µg/mL in the experiment on Proteus vulgaris; 16 µg/mL with Escherichia coli. In addition, the minimum inhibitory concentration (MIC) with Pseudomonas aeruginosa amounted to 32 µg/mL; with Salmonella typhi it was 16 µg/mL. Besides, the MIC80 against Candida albicans turned out to be 512 µg/mL; in experiment [3] it was 2 µg/mL; in experiment [4], 512 µg/mL; against Aspergillus flavus, 16 µg/mL.
Regarding `COc1ccc2cc3[n+](cc2c1OCc1nc2ccc(Cl)cc2[nH]1)CCc1cc2c(cc1-3)OCO2.[Cl-]`, the MIC came to 64 µg/mL against Staphylococcus aureus [1]; 256 µg/mL in the experiment on Staphylococcus aureus [2]; 512 µg/mL in the experiment on Bacillus subtilis; 128 µg/mL against Micrococcus luteus; 32 µg/mL with Proteus vulgaris; 512 µg/mL against Escherichia coli. Moreover, the values for the MIC against Pseudomonas aeruginosa and in the experiment with Salmonella typhi were 512 µg/mL and 64 µg/mL, respectively. The MIC80 in the experiment with Candida albicans was 512 µg/mL; in experiment [3], 256 µg/mL; in experiment [4], 512 µg/mL; in the experiment on Aspergillus flavus it was 32 µg/mL.
Take `CCCCCCCCCCn1c(COc2c(OC)ccc3cc4[n+](cc23)CCc2cc3c(cc2-4)OCO3)nc2ccccc21.[Cl-]`: the minimal inhibitory concentration (MIC) against Staphylococcus aureus [1] worked out at 16 µg/mL; with Staphylococcus aureus [2], 16 µg/mL; in the experiment on Bacillus subtilis, 32 µg/mL; in the experiment with Micrococcus luteus, 32 µg/mL; with Proteus vulgaris, 512 µg/mL; with Escherichia coli, 32 µg/mL. Further, the MIC is 16 µg/mL with Pseudomonas aeruginosa and 2 µg/mL with Salmonella typhi. For the same compound, the MIC80 is 8 µg/mL in the experiment with Candida albicans, 8 µg/mL in experiment [3], 512 µg/mL in [4] and 8 µg/mL with Aspergillus flavus.
In the case of `COc1ccc2cc3[n+](cc2c1OCc1nc2ccccc2n1Cc1ccc([N+](=O)[O-])cc1)CCc1cc2c(cc1-3)OCO2.[Cl-]`, the minimum inhibitory concentration (MIC) against Staphylococcus aureus [1] came out at 64 µg/mL; in the experiment with Staphylococcus aureus [2], 512 µg/mL; in the experiment on Bacillus subtilis, 512 µg/mL; against Micrococcus luteus it was 32 µg/mL; against Proteus vulgaris it was 32 µg/mL; against Escherichia coli, 32 µg/mL. The minimum inhibitory concentration (MIC) in the experiment on Pseudomonas aeruginosa stood at 512 µg/mL; against Salmonella typhi it was 256 µg/mL. Besides, the MIC80 with Candida albicans was found to be 128 µg/mL; in experiment [3], 32 µg/mL; in [4], 128 µg/mL; in the experiment on Aspergillus flavus it was 64 µg/mL.
Take `COc1ccc2cc3[n+](cc2c1OCc1nc2ccccc2n1Cc1ccccc1F)CCc1cc2c(cc1-3)OCO2.[Cl-]`: the MIC is 2 µg/mL in the experiment with Staphylococcus aureus [1]; 512 µg/mL in the experiment on Staphylococcus aureus [2]; 256 µg/mL with Bacillus subtilis; 8 µg/mL in the experiment with Micrococcus luteus; 128 µg/mL in the experiment on Proteus vulgaris; 128 µg/mL against Escherichia coli. Also, the minimum inhibitory concentration (MIC) stood at 512 µg/mL in the experiment with Pseudomonas aeruginosa and 4 µg/mL with Salmonella typhi. Further, the MIC80 worked out at 512 µg/mL with Candida albicans, 4 µg/mL in experiment [3], 128 µg/mL in [4] and 8 µg/mL in the experiment on Aspergillus flavus.
Consider `CCCCCCCCCCCCCCCCCCn1c(COc2c(OC)ccc3cc4[n+](cc23)CCc2cc3c(cc2-4)OCO3)nc2ccccc21.[Cl-]`, for which the MIC amounted to 512 µg/mL in the experiment on Staphylococcus aureus [1]; 512 µg/mL in the experiment with Staphylococcus aureus [2]; 512 µg/mL in the experiment on Bacillus subtilis; 512 µg/mL with Micrococcus luteus; 64 µg/mL against Proteus vulgaris; 512 µg/mL in the experiment on Escherichia coli. In addition, the MIC in the experiment on Pseudomonas aeruginosa was determined as 512 µg/mL; against Salmonella typhi, 256 µg/mL. The MIC80 against Candida albicans was 512 µg/mL; in experiment [3], 128 µg/mL; in experiment [4] it was 512 µg/mL; in the experiment on Aspergillus flavus it was 512 µg/mL.
Regarding `CCn1c(COc2c(OC)ccc3cc4[n+](cc23)CCc2cc3c(cc2-4)OCO3)nc2ccccc21.[Cl-]`, the minimal inhibitory concentration (MIC) in the experiment with Staphylococcus aureus [1] was found to be 512 µg/mL; with Staphylococcus aureus [2] it was 128 µg/mL; against Bacillus subtilis, 512 µg/mL; against Micrococcus luteus it was 64 µg/mL; against Proteus vulgaris it was 512 µg/mL; with Escherichia coli, 64 µg/mL. Further, the MIC in the experiment on Pseudomonas aeruginosa and against Salmonella typhi was 512 µg/mL in each case. Besides, the MIC80 against Candida albicans turned out to be 512 µg/mL; in experiment [3], 128 µg/mL; in experiment [4], 512 µg/mL; against Aspergillus flavus it was 256 µg/mL.
Take `COc1ccc2cc3[n+](cc2c1OCc1nc2ccccc2[nH]1)CCc1cc2c(cc1-3)OCO2.[Cl-]`: the minimal inhibitory concentration (MIC) with Staphylococcus aureus [1] was 512 µg/mL; in the experiment with Staphylococcus aureus [2] it was 256 µg/mL; in the experiment on Bacillus subtilis it was 512 µg/mL; in the experiment on Micrococcus luteus, 32 µg/mL; in the experiment on Proteus vulgaris, 256 µg/mL; in the experiment on Escherichia coli, 512 µg/mL. The MIC with Pseudomonas aeruginosa was determined as 256 µg/mL; in the experiment with Salmonella typhi, 16 µg/mL. The MIC80 with Candida albicans worked out at 256 µg/mL; in experiment [3], 64 µg/mL; in experiment [4], 512 µg/mL; with Aspergillus flavus it was 32 µg/mL.
Regarding `O=C(N[C@H](CO)[C@H](O)c1ccc([N+](=O)[O-])cc1)C(Cl)Cl` [CHLORAMPHENICOL], the MIC is 16 µg/mL (≈ 49.5 µM) against Staphylococcus aureus [1]; 16 µg/mL (≈ 49.5 µM) against Staphylococcus aureus [2]; 32 µg/mL (≈ 99 µM) against Bacillus subtilis; 8 µg/mL (≈ 24.8 µM) with Micrococcus luteus; 32 µg/mL (≈ 99 µM) against Proteus vulgaris; 32 µg/mL (≈ 99 µM) with Escherichia coli. The MIC against Pseudomonas aeruginosa and with Salmonella typhi was 32 µg/mL (≈ 99 µM) throughout.
In the case of `CCCCCCCCCCCCCCCCn1c(COc2c(OC)ccc3cc4[n+](cc23)CCc2cc3c(cc2-4)OCO3)nc2ccccc21.[Cl-]`, the minimal inhibitory concentration (MIC) against Staphylococcus aureus [1] came to 256 µg/mL; in the experiment with Staphylococcus aureus [2], 256 µg/mL; in the experiment on Bacillus subtilis, 512 µg/mL; in the experiment with Micrococcus luteus, 128 µg/mL; with Proteus vulgaris, 512 µg/mL; in the experiment on Escherichia coli it was 64 µg/mL. Moreover, the MIC with Pseudomonas aeruginosa and against Salmonella typhi was 128 µg/mL throughout. The MIC80 came to 64 µg/mL in the experiment on Candida albicans, 128 µg/mL in experiment [3], 512 µg/mL in experiment [4] and 128 µg/mL in the experiment with Aspergillus flavus.
As for `CCn1cc(C(=O)O)c(=O)c2cc(F)c(N3CCNCC3)cc21` [NORFLOXACIN], the minimal inhibitory concentration (MIC) was found to be 2 µg/mL (≈ 6.26 µM) against Staphylococcus aureus [1]; 8 µg/mL (≈ 25.1 µM) in the experiment with Staphylococcus aureus [2]; 4 µg/mL (≈ 12.5 µM) against Bacillus subtilis; 2 µg/mL (≈ 6.26 µM) against Micrococcus luteus; 8 µg/mL (≈ 25.1 µM) against Proteus vulgaris; 1 µg/mL (≈ 3.13 µM) with Escherichia coli. Besides, the MIC against Pseudomonas aeruginosa amounted to 16 µg/mL (≈ 50.1 µM); against Salmonella typhi, 4 µg/mL (≈ 12.5 µM).

The values above are taken from ChEMBL document CHEMBL3865797, “Design, synthesis and biological evaluation of berberine-benzimidazole hybrids as new type of potentially DNA-targeting antimicrobial agents” (Eur J Med Chem, 2016).
